Experimental findings from ChEMBL document CHEMBL1156963, “Regioselective one-pot synthesis and anti-proliferative and apoptotic effects of some novel tetrazolo[1,5-a]pyrimidine derivatives” (Bioorg Med Chem, 2010) are described below.

Active and inactive are the calls of the source. The rule behind the calls is not given here.

Data set [1] relates to Ehrlich. The data set can be described thus: Induction of apoptosis in mouse EAC cells transplanted in Albino mouse assessed as increase in p53 level at 10 mg/kg, po QD for 2 weeks […] relative to control. Details: dose 10 mg/kg. Type of data set: functional, organism-based.
Data set [2] in a line: Toxicity in Albino mouse assessed as mortality after 48 hrs. Format: organism-based. The settings on record: in vivo.
In data set [3] the test system is Ehrlich. Description: Antitumor activity against mouse EAC cells transplanted in Albino mouse assessed as decrease in number of living cells at 10 mg/kg, po QD for 2 weeks using trypan blue staining by Neubauer hemocytometry relative to control. Type of data set: functional, organism-based. Details: dose 10 mg/kg. In a few lines:
(§1)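 Female albino mice each received 0.2 ml EAC ascites intraperitoneally (stock aliquot diluted 1:50 in saline). Dosing was 10 mg/kg in 10% DMSO by gastric intubation, daily for 2 weeks from the day of inoculation, against a 10% DMSO vehicle group (12 mice per group). At the end, under ether, 0.2 ml saline was given ip and ascites aspirated 1 min later. Aliquot volume was measured. Live and dead cells were counted by trypan blue on a Neubauer haemocytometer. Mean ± SE, LSD.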

Data set [4] deals with Ehrlich. The data set can be described thus: Induction of apoptosis in mouse EAC cells transplanted in Albino mouse assessed as decrease in Bcl-2 level in cytoplasm of cells at 10 mg/kg, po QD for 2 weeks […] relative to control. Format: functional, organism-based. Details: dose 10 mg/kg.
Data set [5] is described as follows: Antitumor activity against mouse EAC cells transplanted in Albino mouse assessed as increase in cell mortality rate at 10 mg/kg, po QD for 2 weeks using trypan blue staining by Neubauer hemocytometry relative to control. Format: functional, Ehrlich. In short, it runs like this:
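Female albino mice given 0.2 ml EAC (1:50 dilution in saline of aliquot from stock mice) i.p.; dosed orally by gastric intubation in 10% DMSO daily for 2 weeks from day of inoculation, vehicle controls. At end, ascites collected after 0.2 ml saline i.p. under ether; alive/dead cells counted by trypan blue exclusion, percent dead per mouse; mean ± SE, LSD test.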

A short description of data set [6]: Antitumor activity against mouse EAC cells transplanted in Albino mouse assessed as decrease in EAC-aliquot volume at 10 mg/kg, po QD for 2 weeks relative to control (Rvb= 5.77+/-0.39 ml). Format: functional, Ehrlich. In a few lines:
as §1

For data set [7], the system named is Ehrlich. The data set can be described thus: Antitumor activity against mouse EAC cells transplanted in Albino mouse assessed as decrease in total number of cells at 10 mg/kg, po QD for 2 weeks using trypan blue staining by Neubauer hemocytometry relative to control. Type of data set: functional, organism-based. Further details: dose 10 mg/kg. In a few lines: as §1

The nature of data set [8]: Growth inhibition of mouse EAC cells at 50 ug/ml after 2 hrs using trypan blue staining by Neubauer hemocytometry. The settings on record: Ehrlich, read-out: GI. Format: functional. In short, it runs like this: (§2)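 EAC cells at 2.5 × 10^5 cells/ml in PBS were exposed to three compound concentrations for 2 h at 37 °C in 5% CO2. An equal volume of trypan blue was then added. Stained (dead) and unstained cells were counted on a Neubauer haemocytometer, and percent dead cells was calculated per test.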

The nature of data set [9]: Growth inhibition of mouse EAC cells at 100 ug/ml after 2 hrs using trypan blue staining by Neubauer hemocytometry. Type of data set: functional. The settings on record: Ehrlich, read-out: GI. In a few lines:
as §2

The nature of data set [10]: Growth inhibition of mouse EAC cells at 25 ug/ml after 2 hrs using trypan blue staining by Neubauer hemocytometry. Format: functional. The settings on record: Ehrlich, read-out: GI. In a few lines: as §2
The test system of data set [11] is Ehrlich. The data set can be described thus: Antitumor activity against mouse EAC cells transplanted in Albino mouse assessed as increase in number of dead cells at 10 mg/kg, po QD for 2 weeks using trypan blue staining by Neubauer hemocytometry relative to control. Details: dose 10 mg/kg. Type of data set: functional, organism-based. In short, it runs like this:
as §1

Data set [12] can be described thus: Antitumor activity against mouse EAC cells transplanted in Albino mouse assessed as increase in survival at 10 mg/kg, po QD for 2 weeks relative to control. Format: functional, Ehrlich. In short, it runs like this:
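Female albino mice inoculated i.p. with 0.2 ml 1:50 saline-diluted EAC; oral gavage in 10% DMSO daily between 10 and 12 AM for 2 successive weeks from inoculation day; vehicle-treated controls (12 mice per group). Survival percent = survived/total animals × 100.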

The test system of data set [13] is HepG2. The data set can be described thus: Cytotoxicity against human HepG2 cells after 48 hrs by sulforhodamine B assay. Format: functional, cell-based. In a few lines: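 HepG2 monolayers were treated with graded concentrations (0–100 range) for 48 h at 37 °C. Cells were then fixed and stained with sulforhodamine B, excess dye was removed with acetic acid, and bound dye was dissolved in Tris-EDTA for colorimetric reading. Survival fraction was plotted against concentration.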

Turning to `c1nc2nnnn2c2c1CCCC2`, the outcome in data set [1], in data set [3], in [4], in data set [7] and in data set [11] was Active. For the same compound, the LD50 at 48 h in [2] is 500 mg/kg. The Activity was 8.24% in data set [5], 2.52 mL in [6], 83.33% in [12] and “Dose-dependent effect” in data set [13]. Besides, in data set [8], the inhibition of growth at 50 µg/mL worked out at 25%. Besides, the inhibition of growth at 100 µg/mL in data set [9] was 45%. The inhibition of growth at 25 µg/mL in data set [10] is 10%.
